In brackets after ≈: the same amount, converted by molar mass.

One assay has as its system Candida albicans. Nature of the assay: Antimicrobial activity against Candida albicans ATCC 10231 after 48 hrs by MTT assay. The class given is functional. The note with it: ATCC 10231, 48 h. In outline:
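Antifungal MTT colorimetric microdilution in RPMI-1640 medium. Compounds serially diluted in sterile medium (50% v/v DMSO in PBS). Inoculum approx. 10⁵ cfu/mL, plates at 27 °C for 48 h. Then PBS with 2 mg/mL MTT added, 4–5 h at room temperature. After a further 12 h, OD read at 550 nm to give MIC₅₀.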
A general note: Tetrazolium assays rely on reduction of a dye to a coloured formazan, in cell work by metabolically active cells.
The MIC50 is the lowest concentration that inhibits either 50% of growth or 50% of the strains tested, depending on the study. Turning to `O=C1OCC(N2CCCC2)=C1c1ccc(Br)cc1`, the MIC50 amounted to 49.8 µg/mL (≈ 162 µM).
`COc1ccc(C2=C(NCCN3CCOCC3)COC2=O)cc1OC` returned an MIC50 of more than 100 µg/mL.
The compound `O=C1OCC(N2CCCCC2)=C1c1cccc(Cl)c1` showed an MIC50 of 33.1 µg/mL (≈ 119 µM).
The compound `COc1ccc(C2=C(N3CCNCC3)COC2=O)cc1OC` had an MIC50 of more than 100 µg/mL.
`CN(C)C1=C(c2cccc(Br)c2)C(=O)OC1` gave an MIC50 of more than 100 µg/mL.
`O=C1OCC(N2CCCC2)=C1c1ccc(Cl)cc1` registered an MIC50 of more than 100 µg/mL.
`COc1ccc(C2=C(N3CCOCC3)COC2=O)cc1OC`: the MIC50 was more than 100 µg/mL.
The compound `O=C1OCC(NNc2ccc([N+](=O)[O-])cc2)=C1c1ccccc1` gave an MIC50 of 13.1 µg/mL (≈ 42.1 µM).
`O=C1OCC(N2CCCC2)=C1c1cccc(Cl)c1` came in with an MIC50 of 71.2 µg/mL (≈ 270 µM).
In turn, `CCCCNC1=C(c2cccc(Cl)c2)C(=O)OC1` displayed an MIC50 of 9.08 µg/mL (≈ 34.2 µM).
On the same count and under the same terms, the value for `O=C1OCC(NC2CCCCC2)=C1c1ccc(Br)cc1` was 62.8 µg/mL (≈ 187 µM); that for `O=C1OCC(NCCN2CCOCC2)=C1c1ccc(Br)cc1` was 3.5 µg/mL (≈ 9.53 µM).
The same measure, in the same setting: the value for `CN(C)C1=C(c2ccc(Br)cc2)C(=O)OC1` was more than 100 µg/mL; that for `CCCCNC1=C(c2ccc(OC)c(OC)c2)C(=O)OC1` was more than 100 µg/mL.
The compound `O=C1OCC(NCc2ccccc2)=C1c1cccc(Cl)c1` had an MIC50 of 83.9 µg/mL (≈ 280 µM).
Consider `O=C1OCC(N2CCNCC2)=C1c1cccc(Cl)c1`, for which the MIC50 is more than 100 µg/mL.

System in another assay: not listed separately
Nature of the assay: Inhibition of Staphylococcus aureus tyrosyl-tRNA synthetase by aminoacylation assay.
Conditions: not given
In outline:
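S. aureus TyrRS overexpressed in E. coli and purified (~98% by SDS–PAGE). Enzyme (0.2 nM) preincubated with a range of inhibitor concentrations for 10 min at room temperature, then prewarmed mix added at 37 °C. TCA-precipitated charged tRNA counted by scintillation; IC₅₀ is the concentration halving activity.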
As a reminder, the IC50 is the concentration that inhibits the measured activity by half. Read a low IC50 as higher potency. As to `O=C1OCC(N2CCCCC2)=C1c1cccc(Cl)c1`, the midpoint of inhibition, the IC50, lay at 2.8 µM.
Same read-out and setting: then `O=C1OCC(NNc2ccc([N+](=O)[O-])cc2)=C1c1ccccc1`, with 0.24 µM; and `O=C1OCC(N2CCCC2)=C1c1cccc(Cl)c1`, with 5.6 µM; and `O=C1OCC(NC2CCCCC2)=C1c1ccc(Br)cc1`, with 14.5 µM.
Compound `O=C1OCC(NCCN2CCOCC2)=C1c1ccc(Br)cc1` returned an IC50 of 3.3 µM.
The compound `O=C1OCC(NCc2ccccc2)=C1c1cccc(Cl)c1` came in with an IC50 of 8.9 µM.

Another assay relates to Bacillus subtilis. Nature of the assay: Antimicrobial activity against Bacillus subtilis ATCC 6633 after 24 hrs by MTT assay. In kind it is functional. Conditions: ATCC 6633, 24 h. In outline: (§1)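 MTT colorimetric broth microdilution in LB medium. Compounds serially diluted in sterile medium (50% v/v DMSO in PBS). Inoculum approx. 10⁵ cfu/mL, 37 °C for 24 h. Then 50 µL PBS with 2 mg/mL MTT added per well, 4–5 h at room temperature. After a further 12 h at room temperature, OD read at 550 nm to give MIC₅₀.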
Take `NC[C@H]1O[C@H](O[C@H]2[C@H](O)[C@@H](O[C@H]3O[C@H](CO)[C@@H](O)[C@H](N)[C@H]3O)[C@H](N)C[C@@H]2N)[C@H](O)[C@@H](O)[C@@H]1O` [KANAMYCIN]: the MIC50 was 0.43 µg/mL (≈ 0.888 µM).
In the case of `O=C1OCC(N2CCCC2)=C1c1ccc(Br)cc1`, the MIC50 was 50 µg/mL (≈ 162 µM).
`COc1ccc(C2=C(NCCN3CCOCC3)COC2=O)cc1OC` showed an MIC50 of more than 100 µg/mL.
Take `O=C1OCC(N2CCCCC2)=C1c1cccc(Cl)c1`: the MIC50 is 41.6 µg/mL (≈ 150 µM).
On the same count and under the same terms, the value for `COc1ccc(C2=C(N3CCNCC3)COC2=O)cc1OC` was more than 100 µg/mL; that for `CN(C)C1=C(c2cccc(Br)c2)C(=O)OC1` was more than 100 µg/mL; that for `O=C1OCC(N2CCCC2)=C1c1ccc(Cl)cc1` was more than 100 µg/mL.
The compound `COc1ccc(C2=C(N3CCOCC3)COC2=O)cc1OC` yielded an MIC50 of more than 100 µg/mL.
On to `O=C1OCC(NNc2ccc([N+](=O)[O-])cc2)=C1c1ccccc1`, for which the MIC50 worked out at 15.6 µg/mL (≈ 50.1 µM).
The same measure, in the same setting: then `O=C1OCC(N2CCCC2)=C1c1cccc(Cl)c1`, with 87.4 µg/mL (≈ 331 µM); and `CCCCNC1=C(c2cccc(Cl)c2)C(=O)OC1`, with more than 100 µg/mL.
Compound `O=C1OCC(NC2CCCCC2)=C1c1ccc(Br)cc1` came in with an MIC50 of 86.7 µg/mL (≈ 258 µM).
Same read-out and setting: then `O=C1OCC(NCCN2CCOCC2)=C1c1ccc(Br)cc1`, with 24.7 µg/mL (≈ 67.3 µM).
The compound `CN(C)C1=C(c2ccc(Br)cc2)C(=O)OC1` returned an MIC50 of more than 100 µg/mL.
In turn, `CCCCNC1=C(c2ccc(OC)c(OC)c2)C(=O)OC1` displayed an MIC50 of more than 100 µg/mL.
On the same count and under the same terms, the value for `O=C1OCC(NCc2ccccc2)=C1c1cccc(Cl)c1` was more than 100 µg/mL; that for `O=C1OCC(N2CCNCC2)=C1c1cccc(Cl)c1` was more than 100 µg/mL.

The next assay deals with Escherichia coli. In words: Antimicrobial activity against Escherichia coli ATCC 35218 after 24 hrs by MTT assay. Conditions: ATCC 35218, 24 h. In kind it is functional. In outline:
as §1
Compound `CC1(C)S[C@@H]2[C@H](NC(=O)Cc3ccccc3)C(=O)N2[C@H]1C(=O)O` [PENICILLIN G] gave an MIC50 of 2.5 µg/mL (≈ 7.48 µM).

Still in this assay, the particulars now being: ATCC 35218, 24 h, read-out: MIC50.
As to `O=C1OCC(N2CCCC2)=C1c1ccc(Br)cc1`, the MIC50 was more than 100 µg/mL.
Turning to `COc1ccc(C2=C(NCCN3CCOCC3)COC2=O)cc1OC`, the MIC50 was more than 100 µg/mL.
As for `O=C1OCC(N2CCCCC2)=C1c1cccc(Cl)c1`, the MIC50 is more than 100 µg/mL.
Still for that read-out and setting: then `COc1ccc(C2=C(N3CCNCC3)COC2=O)cc1OC`, with more than 100 µg/mL.
Take `CN(C)C1=C(c2cccc(Br)c2)C(=O)OC1`: the MIC50 is more than 100 µg/mL.
The same measure, in the same setting: the value for `O=C1OCC(N2CCCC2)=C1c1ccc(Cl)cc1` was more than 100 µg/mL.
Consider `COc1ccc(C2=C(N3CCOCC3)COC2=O)cc1OC`, for which the MIC50 is more than 100 µg/mL.
Turning to `O=C1OCC(NNc2ccc([N+](=O)[O-])cc2)=C1c1ccccc1`, the MIC50 is more than 100 µg/mL.
On the same count and under the same terms, then `O=C1OCC(N2CCCC2)=C1c1cccc(Cl)c1`, with more than 100 µg/mL; and `CCCCNC1=C(c2cccc(Cl)c2)C(=O)OC1`, with more than 100 µg/mL; and `O=C1OCC(NC2CCCCC2)=C1c1ccc(Br)cc1`, with more than 100 µg/mL.
On the same count and under the same terms, the value for `O=C1OCC(NCCN2CCOCC2)=C1c1ccc(Br)cc1` was more than 100 µg/mL; that for `CN(C)C1=C(c2ccc(Br)cc2)C(=O)OC1` was more than 100 µg/mL; that for `CCCCNC1=C(c2ccc(OC)c(OC)c2)C(=O)OC1` was more than 100 µg/mL.
As for `O=C1OCC(NCc2ccccc2)=C1c1cccc(Cl)c1`, the MIC50 is more than 100 µg/mL.
As for `O=C1OCC(N2CCNCC2)=C1c1cccc(Cl)c1`, the MIC50 is more than 100 µg/mL.

The test system of the next assay is Staphylococcus aureus. Nature of the assay: Antimicrobial activity against Staphylococcus aureus ATCC 25923 after 24 hrs by MTT assay. The class given is functional. The note with it: ATCC 25923, 24 h. In outline: as §1
`NC[C@H]1O[C@H](O[C@H]2[C@H](O)[C@@H](O[C@H]3O[C@H](CO)[C@@H](O)[C@H](N)[C@H]3O)[C@H](N)C[C@@H]2N)[C@H](O)[C@@H](O)[C@@H]1O` [KANAMYCIN]: the MIC50 came out at 1 µg/mL (≈ 2.06 µM).
The compound `O=C1OCC(N2CCCC2)=C1c1ccc(Br)cc1` registered an MIC50 of 37.1 µg/mL (≈ 120 µM).
With `COc1ccc(C2=C(NCCN3CCOCC3)COC2=O)cc1OC`, the MIC50 is 68.3 µg/mL (≈ 196 µM).
Regarding `O=C1OCC(N2CCCCC2)=C1c1cccc(Cl)c1`, the MIC50 was 7.5 µg/mL (≈ 27 µM).
Turning to `COc1ccc(C2=C(N3CCNCC3)COC2=O)cc1OC`, the MIC50 was more than 100 µg/mL.
Take `CN(C)C1=C(c2cccc(Br)c2)C(=O)OC1`: the MIC50 was 61.4 µg/mL (≈ 218 µM).
The compound `O=C1OCC(N2CCCC2)=C1c1ccc(Cl)cc1` registered an MIC50 of 88.4 µg/mL (≈ 335 µM).
For the compound `COc1ccc(C2=C(N3CCOCC3)COC2=O)cc1OC`, the MIC50 was more than 100 µg/mL.
`O=C1OCC(NNc2ccc([N+](=O)[O-])cc2)=C1c1ccccc1`: the MIC50 was 0.85 µg/mL (≈ 2.73 µM).
As for `O=C1OCC(N2CCCC2)=C1c1cccc(Cl)c1`, the MIC50 amounted to 12.6 µg/mL (≈ 47.8 µM).
Turning to `CCCCNC1=C(c2cccc(Cl)c2)C(=O)OC1`, the MIC50 is more than 100 µg/mL.
`O=C1OCC(NC2CCCCC2)=C1c1ccc(Br)cc1` showed an MIC50 of 27.8 µg/mL (≈ 82.7 µM).
Take `O=C1OCC(NCCN2CCOCC2)=C1c1ccc(Br)cc1`: the MIC50 worked out at 9.7 µg/mL (≈ 26.4 µM).
For the compound `CN(C)C1=C(c2ccc(Br)cc2)C(=O)OC1`, the MIC50 is more than 100 µg/mL.
For `CCCCNC1=C(c2ccc(OC)c(OC)c2)C(=O)OC1`, the MIC50 is more than 100 µg/mL.
For the compound `O=C1OCC(NCc2ccccc2)=C1c1cccc(Cl)c1`, the MIC50 worked out at 25.3 µg/mL (≈ 84.4 µM).
For `O=C1OCC(N2CCNCC2)=C1c1cccc(Cl)c1`, the MIC50 stood at 37.4 µg/mL (≈ 134 µM).
